Compound activity from PubChem.
Rows were chosen to be rich in hits. Some 2.6% of all compounds tested hit in one or more screens of this group.
SIRT5 block: inhibitors of human sirtuin-5 desuccinylase; actives 1.1% (n = 330,000); inhibition, % at 15 µM; AID 652115; Purified SirT5, succinyl-peptide AMC, trypsin-coupled fluorescence; in the data active = inhibition above about 15%
NSD2 HMT inh: NSD2 (human) methyltransferase inhibition. AID 743445. actives 0.54% (n = 310,000). NSD2 peptide methylation, AlphaScreen, 120 min. O96028. inhibition, % at 12.5 µM; in the data active = inhibition above about 50%
Casp6 inh: inhibitors of human caspase-6 | P55212 | purified caspase-6, Z-VEID-R110 cleavage fluorescence | inhibition, % at 12.5 µM | actives 0.53% (n = 350,000) | AID 686996;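 active = mean inhibition across replicates at least about 35%, with every replicate also reaching that limit, limit read from the data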;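 note: 0% = median of neutral control wells and 100% = no fluorescence left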
Target sequence (P55212 24-179 limits assumed): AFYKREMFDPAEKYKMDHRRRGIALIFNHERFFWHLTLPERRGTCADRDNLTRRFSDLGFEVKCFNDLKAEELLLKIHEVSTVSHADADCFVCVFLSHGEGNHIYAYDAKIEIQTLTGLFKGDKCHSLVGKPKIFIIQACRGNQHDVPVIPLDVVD
Target sequence (P55212 194-293 limits assumed): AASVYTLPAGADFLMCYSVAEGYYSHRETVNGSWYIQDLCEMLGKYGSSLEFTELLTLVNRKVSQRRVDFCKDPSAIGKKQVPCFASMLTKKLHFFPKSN
UCH37 inh: inhibitors of human deubiquitinating enzyme UCH37. Q9Y5K5. purified proteasome/UCH37, Ub-AMC cleavage fluorescence. inhibition, % (no concentration beside the values). actives 0.33% (n = 330,000). AID 588478;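 active = mean inhibition over replicate wells above about 20%, limit read from the data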;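 note: 0% = compound-free wells with enzyme and 100% = wells lacking proteasome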
Target sequence (Q9Y5K5 whole entry, looked up): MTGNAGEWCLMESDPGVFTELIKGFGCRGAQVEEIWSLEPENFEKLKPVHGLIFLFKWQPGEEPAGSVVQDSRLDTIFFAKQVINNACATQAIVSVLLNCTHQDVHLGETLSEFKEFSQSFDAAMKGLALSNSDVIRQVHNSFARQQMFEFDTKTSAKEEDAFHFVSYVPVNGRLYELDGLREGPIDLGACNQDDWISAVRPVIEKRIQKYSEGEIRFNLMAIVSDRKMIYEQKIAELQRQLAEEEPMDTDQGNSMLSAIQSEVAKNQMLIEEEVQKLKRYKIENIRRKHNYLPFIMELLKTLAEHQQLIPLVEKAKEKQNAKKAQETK
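Material: human UCH37 enzyme supplied as purified proteasome complex / Amount: 0.15 nM proteasome as dispensed / Buffer or medium: pH 7.4 Tris-HCl (50 mM) with ovalbumin, ATP-MgCl2, DTT / Times: preincubation 30 min, reaction 25 min, room temperature / Technique: AMC fluorescence from Ub-AMC cleavage, excitation 355 nm, emission 460 nm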
FGF22 binding: binders of recombinant human FGF22 by thermal shift | Q9HCT0 | SYPRO orange fluorescence; percent of sucrose octasulfate shift, DMSO zero | activity (Tm shift, normalised), % at 9.99 µM | actives 1.5% (n = 340,000) | AID 651658;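 active = mean Tm shift, scaled 0 neutral to 100 positive control, at about 1.3% or above, every replicate too, limit read from the data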
An asterisk follows results filed as active; . = not tested or not shown.

SMILES	SIRT5 block	NSD2 HMT inh	Casp6 inh	UCH37 inh	FGF22 binding
O=C(O)CCC(=NNc1ccc(S(=O)(=O)N2CCCC2)cc1[N+](=O)[O-])c1cccs1	.	.	.	12.6	.
COC(=O)c1c(C)[nH]c(C(=O)CN2CCOCC2)c1C	.	1.9	.	-1.1	.
Cn1c(=O)n(C)c2cc(NS(=O)(=O)c3ccc(Cl)s3)ccc21	17.9*	-1.6	1.8	-0.3	0.0
CN(C(=O)c1cccc(NC(=O)Cc2ccc(NC(=O)C3CCN(C(=O)C4CCC4)CC3)cc2)c1)C1CC1	23.3*	.	0.6	1.7	-0.4
Cc1ccccc1S(=O)(=O)N(C)C[C@H]1OCc2ccccc2-c2c(n(C)c3ccccc23)C(=O)N([C@@H](C)CO)C[C@@H]1C	22.4*	.	-1.7	.	0.1
O=C(Nc1ccccc1)OC1CC2CC1C1CCCC21 (configuration not stated)	-2.1	-9.4	6.6	2.3	42.9*
COC(=O)C1=C(C(=O)OC)[C@@H]2N(C)c3ccccc3[C@@]23C[C@@H](C(=O)OC)N(C(=O)c2cccs2)C3=N1	.	.	-1.8	2.0	-0.3
COc1ccc(S(=O)(=O)N(C)C[C@@H]2Oc3c(NC(=O)c4ccncc4)cccc3C(=O)N([C@@H](C)CO)C[C@@H]2C)cc1	-2.1	.	1.2	.	0.1
Cc1cccc(-c2ccc([C@H]3[C@H]4CN(S(=O)(=O)c5cccc(F)c5)CC(=O)N4[C@H]3CO)cc2)c1	19.1*	.	-0.8	.	-0.4
CCOC(=O)C1=C(COC(=O)/C=C/c2ccco2)NC(=O)NC1C (configuration not stated)	1.8	9.7	61.1*	3.4	0.0
C[C@@H]1CN([C@H](C)CO)S(=O)(=O)c2ccc(C3=CCCC3)cc2O[C@H]1CN(C)S(=O)(=O)c1ccc(F)cc1	3.7	.	0.8	.	.
OCCC1CN(CCCn2cccn2)CCN1Cc1ccccc1 (configuration not stated)	-0.6	-0.4	-5.4	2.8	43.0*
O=C(CN(Cc1ccccc1)S(=O)(=O)c1ccc(Br)cc1)N/N=C/c1ccccc1C(=O)O	-1.2	-5.2	-2.8	.	0.4
Cc1cccc(C=NNc2nnc(-c3ccccc3)c(=O)[nH]2)c1	.	.	.	2.4	.
COC(=O)C1=C(C)NC(=O)/C1=C\c1cc(C)n(-c2ccccc2)c1C	2.6	-1.7	7.5	1.2	43.1*
O=C(Cn1nc(-c2ccc(Cl)cc2)ccc1=O)NCC1CCCO1 (configuration not stated)	19.4*	.	-1.0	2.1	0.0
Cc1cc(-c2ccccc2)[nH]c(=O)c1C#N	0.5	-0.6	0.9	-58.8	43.1*
Cc1ccc(-c2c(C(=O)NN=Cc3ccncc3)nnn2-c2nonc2N)cc1	.	.	.	5.7	.
O=C1C(=O)c2ccccc2C(O)=C1CCCCl	.	105.6*	.	.	.
COC(=O)c1cn(C)c2ccc(S(=O)(=O)N(C)C3CCCCC3)cc2c1=O	-1.1	-3.0	1.5	.	0.2
CN(Cc1ccco1)C(=O)CSc1nn2c(=O)c(C(C)(C)C)nnc2s1	3.5	19.5	43.2*	6.7	0.3
O=c1c2ccccc2c(/C=N/c2n[nH]c(CCCO)n2)c(O)n1-c1ccccc1Cl	1.9	3.1	1.3	2.8	43.0*
CCCCC(=O)NNC(=O)c1c(O)c2ccccc2[nH]c1=O	15.8*	-5.5	-0.2	-0.4	-0.4
CCCn1c(O)c(C=Nc2ccccc2)sc1=S	-6.6	-0.6	-2.4	2.7	0.2
O=C(c1ccccc1)N1CC(=O)N2[C@H](CO)[C@@H](c3ccc(C#CC4CC4)cc3)[C@H]2C1	-2.8	.	2.7	.	0.2
SMILES	SIRT5 block	NSD2 HMT inh	Casp6 inh	UCH37 inh	FGF22 binding
O=C(C[C@H]1CC[C@H]2[C@@H](COC[C@@H](O)CN2Cc2ccncc2)O1)NCc1ccncc1	3.1	.	-1.0	.	-0.3
COc1ccc2c(c1)CCC/C2=N/OC(=O)c1ccccc1OC	-5.5	0.1	2.0	.	44.0*
CC(C)(CO)NCC(O)Cn1cc(C=O)c2ccccc21 (configuration not stated)	0.9	-1.5	-2.2	0.2	43.1*
CCOc1ccc(-n2c(C)c(C(C)=O)c(C(C)=O)c2C)cc1	.	-2.3	.	-3.3	.
COc1ccc(NC(=O)N(C)C[C@@H]2OCc3cn(nn3)CCCC(=O)N([C@H](C)CO)C[C@@H]2C)c(OC)c1	-3.9	.	-0.6	.	-0.3
C[C@@H]1CN([C@@H](C)CO)C(=O)c2c(c3ccccc3n2C)-c2ccccc2CO[C@H]1CN(C)Cc1ccc2c(c1)OCCN2C	3.5	.	-0.1	.	-0.3
Cn1c(=O)c2sccc2n(CC(=O)NCCC2=CCCCC2)c1=O	.	-5.6	-1.8	.	-0.4
Cc1ccsc1C=NNC(=O)c1nnn(-c2nonc2N)c1CSc1ccccc1	.	.	.	-22.6	.
C[C@@H]1CN([C@@H](C)CO)C(=O)c2cc(C3=CCCC3)cnc2O[C@@H]1CN(C)C(=O)c1ccccc1	6.9	.	0.9	.	-0.1
Cc1ccc(S(=O)(=O)N(C)C[C@@H]2OCCCC[C@H](C)Oc3ccc(NS(=O)(=O)c4ccc(F)cc4)cc3C(=O)N([C@@H](C)CO)C[C@H]2C)cc1	19.1*	.	2.0	.	-0.3
CCC(=O)N=c1sc2cc(F)cc(F)c2n1C	1.8	.	0.0	2.7	-0.2
COc1cccc(C(c2nnnn2CCc2ccccc2)N2CCN(c3ccccc3)CC2)c1OC (configuration not stated)	.	-1.4	.	1.8	.
COc1cc(/C=C/C(=O)OCC(=O)Nc2sc3c(c2C#N)CCC(C)C3)ccc1OCC#N (configuration not stated)	15.3*	-1.6	-0.8	-3.2	0.4
C=CCSc1nnc(NC(=O)c2cn(CC)c3nc(C)ccc3c2=O)s1	19.9*	-2.8	-1.3	4.5	0.1
COc1ccc2c3c(n(C)c2c1)[C@H](CO)N(Cc1ccccc1)CC31CCN(S(C)(=O)=O)CC1	7.3	.	-0.4	.	-0.2
CC(C)CC#Cc1ccc([C@@H]2[C@@H](CO)N3C(=O)CN(C(=O)c4ccccn4)C[C@@H]23)cc1	-1.8	.	-1.6	.	.
CC/C(CC(=O)C(F)(F)F)=N\NC(=O)/C(C#N)=C/N(C)C	18.1*	0.6	1.3	.	0.1
COCCNC(=O)C[C@H]1C[C@@H]2c3cc(NS(C)(=O)=O)ccc3O[C@@H]2[C@H](CO)O1	-0.5	.	-0.9	.	-0.4
CC(C)CC#Cc1ccc([C@@H]2[C@@H](CO)N3C(=O)CN(C(=O)c4ccccn4)C[C@H]23)cc1	33.1*	.	-1.3	.	.
